Nine compounds from article PMC6660019 (ACS catalysis, 2019) can be followed below.

Experiment [1] deals with T1, LmbB2 (Streptomyces lincolnensis, UniProt Q54355). Briefly: EPR analysis of the ferrous LmbB2-nitrosyl. Conditions: 20 mM ligand; for EPR spectroscopic change compared with E-NO· alone: negative controls; for gave (average g value) of E-NO· complex after addition of ligand: 50 K, E-NO· alone gave = 2.030. Put shortly: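 His6-tagged LmbB2 expressed in E. coli BL21(DE3) with δ-aminolevulinic acid and ferrous ammonium sulfate, then Ni-affinity purified. 200 µM argon-saturated enzyme reduced anaerobically with 1 mM sodium dithionite, then exposed to excess NO from diethylamine NONOate in a sealed O2-free vial. Phenolic ligands added at 20 mM final. Samples frozen in liquid nitrogen. X-band EPR at 9.4 GHz, 100 kHz modulation, 50 K, 0.05 mW.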

Experiment [2] has as its target T1, LmbB2. Briefly: Isothermal titration calorimetry. Format: binding.
Experiment [3] has as its target T1, LmbB2. Briefly: LmbB2 catalytic reaction with H2O2, product analysis by HPLC. Conditions: after normalizing for the percentage of substrate conversion. Format: biochemical.
For experiment [4], the target named is T1, LmbB2. Kind of experiment: Oxygen production. It is filed as biochemical. Conditions: substrate concentration exceeding 200 µM, 1 mM H2O2.
For experiment [5], the target named is T1, LmbB2. Format: biochemical.
Where [6] appears, read: ITC, 100 mM KPi, 50 mM NaCl, pH 8, 20 °C.
Where [7] appears, read: ^18O-enriched H2O2 (≥ 90% ^18O), normal water.
The mark [8] stands for this setting: ^18O-enriched H2O2 (≥ 90% ^18O), normal water, listed as 3-Fluoro-L-tyrosiTane.
Where [9] appears, read: ^18O-enriched water (88% ^18O), normal H2O2.
Where [10] appears, read: ^18O-enriched water (88% ^18O), normal H2O2, listed as 3-Fluoro-L-tyrosiTane.
[11] abbreviates: ^18O-enriched water (88% ^18O), normal H2O2, listed as Tyrosine.

Where two headings read alike, the source gives them in different places.

`CC(C)(C)OC(=O)N[C@@H](Cc1ccc(O)cc1)C(=O)O` [N-boc-L-tyrosine]: the “EPR spectroscopic change compared with E-NO· alone” value on LmbB2 [1] is listed as “no significant EPR spectroscopic change”.
With `N[C@@H](Cc1ccc(O)c(Cl)c1)C(=O)O` [compound 6, 3-chloro-L-tyrosine], the Kd at LmbB2 [2] was 346 ± 2 µM. The “ratio of 1a formation among substrates 5, 6 and 7” value (from here on “ratio”) at LmbB2 [3] stood at 1.3.
With `COc1ccc(C[C@H](N)C(=O)O)cc1` [compound 3, O-methyl-L-tyrosine], the Kd on LmbB2 [2] (setting [6]) stood at 1290 ± 140 µM. At LmbB2 [1], the “gave (average g value) of E-NO· complex after addition of ligand” value (from here on “gave (average g value) of E-NO· complex”) worked out at 2.026.
At LmbB2 [2], `N[C@@H](Cc1ccc(O)c(I)c1)C(=O)O` [compound 7, 3-iodo-L-tyrosine] gave a Kd of 7820 ± 180 µM. The “ratio” value at LmbB2 [3] was 1.
Take `N[C@@H](Cc1ccccc1)C(=O)O` [compound 2, L-phenylalanine]: the Kd on LmbB2 [2] was 318 ± 8 µM. Besides, on LmbB2 [1], the “gave (average g value) of E-NO· complex” value is on record as 2.027.
`N[C@@H](Cc1ccc(O)c(F)c1)C(=O)O` [compound 5, 3-fluoro-L-tyrosine]: on LmbB2 [2], binding was characterised by a dissociation constant (Kd) of 22.2 ± 1.1 µM. The “binding affinity weaker than the native substrate” value on LmbB2 [2] (KD of analog versus L-tyrosine (1)) is “around 16 fold”. In addition, the “ratio” value on LmbB2 [3] was 4.5. The “rate of oxygen formation” value at LmbB2 [4] was roughly 10 min⁻¹. Further, at LmbB2 [5] (setting [7]), the “Dehalogenation and Hydroxylation product (1a) ^16O/^16O” value amounted to 30.3 ± 1.0%; the “Dehalogenation and Hydroxylation product (1a) ^16O/^18O” value stood at 69.7%; the “Hydroxylation product ^16O/^16O” value stood at 15.5 ± 0.2%; the “Hydroxylation product ^16O/^18O” value is 84.5%. In addition, on LmbB2 [5] (setting [8]), the “Dehalogenation and Hydroxylation product (1a) ^16O/^18O” value was found to be 69.7 ± 1.0%; the “Hydroxylation product ^16O/^18O” value is reported as 84.5 ± 0.2%. For the same compound, at LmbB2 [5] (setting [9]), the “Dehalogenation and Hydroxylation product (1a) ^16O/^16O” value came to 36.2%; the “Dehalogenation and Hydroxylation product (1a) ^16O/^18O” value is 51.5%; the “Dehalogenation and Hydroxylation product (1a) ^18O/^18O” value is 12.3%; the “Hydroxylation product ^16O/^16O” value is 57.3%. Further, at LmbB2 [5] (setting [9]), the “Hydroxylation product ^16O/^18O” value was 35.8% and the “Hydroxylation product ^18O/^18O” value is on record as 6.9%. At LmbB2 [5] (setting [10]), the “Dehalogenation and Hydroxylation product (1a) ^16O/^16O” value was determined as 36.2 ± 0.9%; the “Dehalogenation and Hydroxylation product (1a) ^16O/^18O” value amounted to 51.5 ± 0.7%; the “Dehalogenation and Hydroxylation product (1a) ^18O/^18O” value is 12.3 ± 1.2%; the “Hydroxylation product ^16O/^16O” value is recorded as 57.3 ± 1.6%. Further, at LmbB2 [5] (setting [10]), the “Hydroxylation product ^16O/^18O” value stood at 35.8 ± 1.6% and the “Hydroxylation product ^18O/^18O” value is recorded as 6.9 ± 0.7%.
With `Cc1ccc(O)cc1` [p-cresol], the “EPR spectroscopic change compared with E-NO· alone” value on LmbB2 [1] is “no significant EPR spectroscopic change”.
`N[C@@H](Cc1ccc(O)c([N+](=O)[O-])c1)C(=O)O` [compound 4, 3-nitro-L-tyrosine]: at LmbB2 [2] (setting [6]), the KD result was “no detectable thermal change”.
`N[C@@H](Cc1ccc(O)cc1)C(=O)O` [compound 1, L-tyrosine] showed a Kd on LmbB2 [2] of 1.35 ± 0.03 µM. The “gave (average g value) of E-NO· complex” value on LmbB2 [1] was 2.027. For the same compound, the “rate of oxygen formation” value on LmbB2 [4] is reported as “zero”. Also, the entries for the “Hydroxylation product ^16O/^16O” value at LmbB2 [5] (setting [7]), on LmbB2 [5] (setting [9]) and at LmbB2 [5] (setting [11]) were 7.2 ± 0.3%, 87.7% and 87.7 ± 0.9%, respectively. For the same compound, the “Hydroxylation product ^16O/^18O” value is given as “over 90%” at LmbB2 [5] (setting [7]); 92.8 ± 0.3% on LmbB2 [5] (^18O-enriched H2O2 (≥ 90% ^18O), normal water, listed as Tyrosine); 11.2% at LmbB2 [5] (setting [9]); 11.2 ± 0.8% at LmbB2 [5] (setting [11]). Further, the “Hydroxylation product ^18O/^18O” value at LmbB2 [5] (setting [9]) worked out at 1.0 ± 0.1%.

By Kd is commonly meant the constant that tells how readily two partners part at equilibrium. Low values mean higher affinity, high ones lower affinity.
